Source: ChEMBL document CHEMBL1275477, “Discovery and characterization of QPT-1, the progenitor of a new class of bacterial topoisomerase inhibitors” (Antimicrob Agents Chemother, 2008)
≈ marks a conversion by molar mass, not a printed value.

Legend:
Staphylococcus aureus [1] = assay: Antibacterial activity against methicillin-susceptible Staphylococcus aureus by broth microdilution method; type: functional
How it was run: (§1)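 Broth microdilution MIC following National Committee for Clinical Laboratory Standards methods. Plasmid-borne GyrB in transformed S. aureus strains was overexpressed by adding 100 ng/ml doxycycline.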

Staphylococcus aureus [2] = assay: Antimicrobial activity against Staphylococcus aureus RN4220 expressing gyrB D437N mutant gene by broth microdilution method; type: functional; how it was run: as §1
[3] = Inhibition of Escherichia coli DNA topoisomerase 4 by gel electrophoresis
Staphylococcus aureus [4] = assay: Antibacterial activity against ciprofloxacin-resistant Staphylococcus aureus by broth microdilution method; type: functional; how it was run: as §1
Staphylococcus aureus [5] = assay: Antimicrobial activity against methicillin-resistant Staphylococcus aureus SUAR 1015-01 harboring gyrA S84L, parC S80F and parE S189R mutant gene by broth microdilution method; type: functional; how it was run: as §1
[6] = Inhibition of Escherichia coli DNA gyrase by gel electrophoresis
Staphylococcus aureus [7] = assay: Antimicrobial activity against Staphylococcus aureus 286607-R1 harboring wild type gyrB by broth microdilution method; type: functional; how it was run: as §1
Staphylococcus aureus [8] = assay: Antibacterial activity against methicillin-resistant Staphylococcus aureus UC9213 in orally dosed lethal systemic CF-1 mouse infection model; type: functional; details: UC9213, po
How it was run: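 Lethal systemic infection in female CF-1 mice (20 g), infected intraperitoneally with enough bacteria to kill 90–100% of untreated mice. Thawed cultures were suspended in brain heart infusion broth with 4% (wt/vol) dried brewer's yeast. Drug given orally or subcutaneously at 1 and 5 h postinfection, at five or more dose levels, six mice per level. Survival followed for 1 week; ED50 by probit analysis.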

Staphylococcus aureus [9] = assay: Antimicrobial activity against Staphylococcus aureus MW2 harboring parC R400C mutant gene by broth microdilution method; type: functional; how it was run: as §1
Staphylococcus aureus [10] = assay: Antimicrobial activity against Staphylococcus aureus USA200 harboring […] S84L and parC R400C mutant gene by broth microdilution method; type: functional; how it was run: as §1
Streptococcus pneumoniae [11] = assay: Antibacterial activity against ciprofloxacin-resistant Streptococcus pneumoniae by broth microdilution method; type: functional; how it was run: as §1
Staphylococcus aureus [12] = assay: Antibacterial activity against methicillin-resistant Staphylococcus aureus by broth microdilution method; type: functional; how it was run: as §1
Staphylococcus aureus [13] = assay: Antibacterial activity against quinoline pyrimidine trione-resistant Staphylococcus aureus ATCC 29213 by broth microdilution method; type: functional; how it was run: as §1
Staphylococcus aureus [14] = assay: Antimicrobial activity against Staphylococcus aureus 286607-R1 by broth microdilution method; type: functional; how it was run: as §1
Staphylococcus aureus [15] = assay: Antibacterial activity against ciprofloxacin-resistant Staphylococcus aureus ATCC 29213 by broth microdilution method; type: functional; how it was run: as §1
Streptococcus pneumoniae [16] = assay: Antibacterial activity against Streptococcus pneumoniae by broth microdilution method; type: functional; how it was run: as §1
Haemophilus influenzae = assay: Antibacterial activity against Haemophilus influenzae UC30063 by broth microdilution method; type: functional; how it was run: as §1
Streptococcus pyogenes = assay: Antibacterial activity against Streptococcus pyogenes UC152 by broth microdilution method; type: functional; how it was run: as §1
Staphylococcus aureus [17] = assay: Antibacterial activity against methicillin and ciprofloxacin-resistant Staphylococcus aureus UC12673 by broth microdilution method; type: functional; how it was run: as §1
Staphylococcus aureus [18] = assay: Antibacterial activity against Staphylococcus aureus UC9218 by broth microdilution method in presence of 50% serum; type: functional; how it was run: as §1
Enterococcus faecium = assay: Antibacterial activity against Enterococcus faecium UC12712 by broth microdilution method; type: functional; how it was run: as §1
[19] = system: Staphylococcus epidermidis; assay: Antibacterial activity against methicillin and ciprofloxacin-resistant Staphylococcus epidermidis UC12084 by broth microdilution method; type: functional; how it was run: as §1
Staphylococcus aureus [20] = assay: Antibacterial activity against methicillin-resistant Staphylococcus aureus UC9213 by broth microdilution method; type: functional; how it was run: as §1
Streptococcus pneumoniae [21] = assay: Antibacterial activity against Streptococcus pneumoniae UC15142 by broth microdilution method; type: functional; how it was run: as §1
Streptococcus pneumoniae [22] = assay: Antibacterial activity against Streptococcus pneumoniae UC9912 by broth microdilution method; type: functional; how it was run: as §1
Staphylococcus aureus [23] = assay: Antibacterial activity against Staphylococcus aureus UC9218 by broth microdilution method in presence of 25% serum; type: functional; how it was run: as §1
Klebsiella pneumoniae = assay: Antibacterial activity against Klebsiella pneumoniae UC12081 by broth microdilution method; type: functional; how it was run: as §1
Moraxella catarrhalis = assay: Antibacterial activity against Moraxella catarrhalis UC3067 by broth microdilution method; type: functional; how it was run: as §1
Pseudomonas aeruginosa = assay: Antibacterial activity against Pseudomonas aeruginosa UC6676 by broth microdilution method; type: functional; how it was run: as §1
Enterococcus faecalis = assay: Antibacterial activity against Enterococcus faecalis UC9217 by broth microdilution method; type: functional; how it was run: as §1
Escherichia coli = assay: Antibacterial activity against Escherichia coli UC6674 by broth microdilution method; type: functional; how it was run: as §1
Staphylococcus aureus [24] = assay: Antibacterial activity against methicillin-susceptible Staphylococcus aureus UC9218 by broth microdilution method; type: functional; how it was run: as §1

Question: Which MIC50 (Staphylococcus aureus [1]) does the source give for `O=C(O)c1cn(C2CC2)c2cc(N3CCNCC3)c(F)cc2c1=O` [CIPROFLOXACIN] here?
Answer: 0.125 µg/mL (≈ 0.377 µM)

Question: And the MIC90 (Staphylococcus aureus [1])?
Answer: 0.25 µg/mL (≈ 0.754 µM)

Question: And the MIC (Staphylococcus aureus [2])?
Answer: 0.25 µg/mL (≈ 0.754 µM)

Question: And the IC50 [3]?
Answer: 1000 nM

Question: What about the MIC50 (Staphylococcus aureus [4]) of the same compound?
Answer: 16 µg/mL (≈ 48.3 µM)

Question: And the MIC90 (Staphylococcus aureus [4])?
Answer: > 64 µg/mL

Question: And the MIC (Staphylococcus aureus [5])?
Answer: 64 µg/mL (≈ 193 µM)

Question: What about the IC50 [6] of the same compound?
Answer: 100 nM

Question: What about the MIC (Staphylococcus aureus [7]) of the same compound?
Answer: 0.25 µg/mL (≈ 0.754 µM)

Question: What about the ED50 (Staphylococcus aureus [8]) of the same compound?
Answer: 10 mg/kg

Question: And the MIC (Staphylococcus aureus [9])?
Answer: 0.25 µg/mL (≈ 0.754 µM)

Question: What about the MIC (Staphylococcus aureus [10]) of the same compound?
Answer: 8 µg/mL (≈ 24.1 µM)

Question: And the MIC50 (Streptococcus pneumoniae [11])?
Answer: 32 µg/mL (≈ 96.6 µM)

Question: And the MIC90 (Streptococcus pneumoniae [11])?
Answer: 64 µg/mL (≈ 193 µM)

Question: And the MIC50 (Staphylococcus aureus [12])?
Answer: 0.25 µg/mL (≈ 0.754 µM)

Question: What about the MIC90 (Staphylococcus aureus [12]) of the same compound?
Answer: 32 µg/mL (≈ 96.6 µM)

Question: What about the MIC (Staphylococcus aureus [13]) of the same compound?
Answer: 0.5 µg/mL (≈ 1.51 µM)

Question: What about the MIC (Staphylococcus aureus [14]) of the same compound?
Answer: 0.25 µg/mL (≈ 0.754 µM)

Question: What about the MIC (Staphylococcus aureus [15]) of the same compound?
Answer: 8 µg/mL (≈ 24.1 µM)

Question: And the MIC50 (Streptococcus pneumoniae [16])?
Answer: 1 µg/mL (≈ 3.02 µM)

Question: And the MIC90 (Streptococcus pneumoniae [16])?
Answer: 2 µg/mL (≈ 6.04 µM)

Question: For `C[C@H]1CN2c3ccc([N+](=O)[O-])cc3CC3(C(=O)NC(=O)NC3=O)[C@@H]2[C@@H](C)O1`, which MIC (Staphylococcus aureus [1]) is on record?
Answer: > 64 µg/mL

Question: What about the MIC50 (Staphylococcus aureus [1]) of the same compound?
Answer: > 64 µg/mL

Question: And the MIC90 (Staphylococcus aureus [1])?
Answer: > 64 µg/mL

Question: What about the MIC (Haemophilus influenzae) of the same compound?
Answer: > 128 µg/mL

Question: What about the MIC (Streptococcus pyogenes) of the same compound?
Answer: > 64 µg/mL

Question: What about the MIC (Staphylococcus aureus [4]) of the same compound?
Answer: 64 µg/mL (≈ 171 µM)

Question: And the MIC50 (Staphylococcus aureus [4])?
Answer: 64 µg/mL (≈ 171 µM)

Question: And the MIC90 (Staphylococcus aureus [4])?
Answer: > 64 µg/mL

Question: What about the MIC (Staphylococcus aureus [17]) of the same compound?
Answer: > 64 µg/mL

Question: What about the MIC (Staphylococcus aureus [18]) of the same compound?
Answer: > 128 µg/mL

Question: And the MIC (Enterococcus faecium)?
Answer: > 64 µg/mL

Question: And the MIC [19]?
Answer: > 64 µg/mL

Question: What about the MIC (Staphylococcus aureus [20]) of the same compound?
Answer: > 64 µg/mL

Question: And the MIC (Streptococcus pneumoniae [21])?
Answer: > 128 µg/mL

Question: And the MIC (Streptococcus pneumoniae [11])?
Answer: > 64 µg/mL

Question: And the MIC50 (Streptococcus pneumoniae [11])?
Answer: > 64 µg/mL

Question: And the MIC90 (Streptococcus pneumoniae [11])?
Answer: > 64 µg/mL

Question: And the MIC (Staphylococcus aureus [12])?
Answer: > 64 µg/mL

Question: What about the MIC50 (Staphylococcus aureus [12]) of the same compound?
Answer: > 64 µg/mL

Question: What about the MIC90 (Staphylococcus aureus [12]) of the same compound?
Answer: > 64 µg/mL

Question: And the MIC (Streptococcus pneumoniae [22])?
Answer: > 128 µg/mL

Question: What about the MIC (Staphylococcus aureus [23]) of the same compound?
Answer: 128 µg/mL

Question: What about the MIC (Klebsiella pneumoniae) of the same compound?
Answer: > 64 µg/mL

Question: What about the MIC (Moraxella catarrhalis) of the same compound?
Answer: > 64 µg/mL

Question: What about the MIC (Pseudomonas aeruginosa) of the same compound?
Answer: > 64 µg/mL

Question: What about the MIC (Streptococcus pneumoniae [16]) of the same compound?
Answer: > 64 µg/mL

Question: And the MIC50 (Streptococcus pneumoniae [16])?
Answer: > 64 µg/mL

Question: What about the MIC90 (Streptococcus pneumoniae [16]) of the same compound?
Answer: > 64 µg/mL

Question: And the MIC (Enterococcus faecalis)?
Answer: > 128 µg/mL

Question: And the MIC (Escherichia coli)?
Answer: > 128 µg/mL

Question: And the MIC (Staphylococcus aureus [24])?
Answer: 128 µg/mL (≈ 342 µM)
